Measurements as given in ChEMBL document CHEMBL1671756, “In vitro and in vivo antifungal susceptibilities of the Mucoralean fungus Cunninghamella” (2010).
Activity calls are given as the source filed them. The calls are words filed in the database; no cut-off is given here.

Tests used:
Format in all cases: functional, organism-based
[1] = system: Cunninghamella bertholletiae; experiment: Antifungal activity against Cunninghamella bertholletiae UTHSC 05-2275 infected in diabetic OF1 mouse assessed as increase in mouse survival rate at 20 mg/kg, po qd administered 1 day after infection for 7 days relative to untreated control; design: dose 20 mg/kg
Summary of the method: (§1)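 Male OF1 mice made diabetic with streptozocin 210 mg/kg i.p.; blood glucose above 250 mg/dl at day 10 required. Infected i.v. via the tail vein with 1 × 10⁵ CFU sporangiospores in 0.2 ml saline. Ceftazidime 5 mg/day s.c. on days 1–7. Oral once-daily treatment from day 1 for 7 days; 10 mice per group; followed for 20 days; Kaplan-Meier mean survival time, log-rank test.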

[2] = system: Cunninghamella bertholletiae; experiment: Antifungal activity against Cunninghamella bertholletiae UTHSC 05-2275 infected in diabetic OF1 mouse assessed as increase in mouse survival rate at 80 mg/kg, po qd administered 1 day after infection for 7 days relative to untreated control; design: dose 80 mg/kg; summary of the method: as §1
[3] = system: Cunninghamella bertholletiae; experiment: Antifungal activity against Cunninghamella bertholletiae UTHSC 05-2275 infected in neutropenic OF1 mouse assessed as decreased fungal load in brain at 80 mg/kg, po qd administered 1 day post infection measured after 4 to 5 days relative to untreated control; design: dose 80 mg/kg
Summary of the method: (§2)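 Neutropenic male OF1 mice (cyclophosphamide 200 mg/kg i.p. plus 5-fluorouracil 150 mg/kg i.v., day −1) were given 1 × 10⁴ CFU sporangiospores i.v. in 0.2 ml saline. Treatment from 24 h: 0.8 mg/kg i.v. or oral doses once daily; 10 mice per group. Killed at day 5 (day 4 if moribund). About half of brain, lungs and kidneys homogenized in saline; 10-fold dilutions plated on PDA for 24 h at 35°C; log₁₀ CFU/g tissue.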

[4] = system: Cunninghamella bertholletiae; experiment: Antifungal activity against Cunninghamella bertholletiae UTHSC 04-2581 infected in neutropenic OF1 mouse assessed as decreased fungal load in brain at 60 mg/kg, po qd administered 1 day post infection measured after 4 to 5 days relative to untreated control; design: dose 60 mg/kg; summary of the method: as §2
[5] = system: Cunninghamella bertholletiae; experiment: Antifungal activity against Cunninghamella bertholletiae FMR-9598 infected in neutropenic OF1 mouse assessed as decreased fungal load in brain at 0.8 mg/kg, iv qd administered 1 day post infection measured after 4 to 5 days relative to untreated control; design: dose 0.8 mg/kg; summary of the method: as §2
[6] = system: Cunninghamella bertholletiae; experiment: Antifungal activity against Cunninghamella bertholletiae UTSCH 05-2275 infected in diabetic OF1 mouse assessed as decreased fungal load in kidney at 40 mg/kg, po qd administered 1 day post infection measured after 4 to 5 days relative to untreated control; design: dose 40 mg/kg
Summary of the method: (§3)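 Diabetic male OF1 mice (streptozocin 210 mg/kg i.p.; glucose above 250 mg/dl) were challenged i.v. with 1 × 10⁵ CFU sporangiospores. Oral once-daily dosing from day 1 for 7 days; 10 mice per group. Killed at day 5 (day 4 if moribund). About half of each organ homogenized in saline; serial 10-fold dilutions plated on PDA for 24 h at 35°C; log₁₀ CFU/g tissue.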

[7] = system: Cunninghamella bertholletiae; experiment: Antifungal activity against Cunninghamella bertholletiae UTSCH 05-2275 infected in diabetic OF1 mouse assessed as decreased fungal load in kidney at 80 mg/kg, po qd administered 1 day post infection measured after 4 to 5 days relative to untreated control; design: dose 80 mg/kg
Summary of the method: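 Male OF1 mice (mean 30 g) made diabetic with a single i.p. dose of streptozocin 210 mg/kg; blood glucose >250 mg/dl at day 10 qualified. Ceftazidime 5 mg/day s.c. given on days 1–7. Challenge by lateral tail vein with 1 × 10⁵ CFU sporangiospores in 0.2 ml saline. Oral dosing once daily for 7 days, starting 1 day after challenge. Untreated controls. Ten mice per group.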

[8] = system: Cunninghamella bertholletiae; experiment: Antifungal activity against Cunninghamella bertholletiae UTSCH 05-2275 infected in diabetic OF1 mouse assessed as decreased fungal load in brain at 60 mg/kg, po qd administered 1 day post infection measured after 4 to 5 days relative to untreated control; design: dose 60 mg/kg; summary of the method: as §3
[9] = system: Cunninghamella bertholletiae; experiment: Antifungal activity against Cunninghamella bertholletiae FMR 9598 infected in neutropenic OF1 mouse assessed as increase in mouse survival rate at 0.8 mg/kg, iv qd administered 1 day after infection for 7 days relative to untreated control; design: dose 0.8 mg/kg
Summary of the method: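 Male OF1 mice (~30 g) were made neutropenic with cyclophosphamide 200 mg/kg i.p. plus 5-fluorouracil 150 mg/kg i.v. 1 day before challenge. Challenge was 1 × 10⁴ CFU sporangiospores in 0.2 ml saline via the lateral tail vein. Mice got ceftazidime 5 mg/day s.c. on days 1–7. Dosing started 24 h post-challenge for 7 days. There were 10 mice/group, observed daily for 20 days. Kaplan-Meier analysis with log-rank test.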

[10] = system: Cunninghamella bertholletiae; experiment: Antifungal activity against Cunninghamella bertholletiae UTHSC 05-2275 infected in neutropenic OF1 mouse assessed as decreased fungal load in kidney at 0.8 mg/kg, iv qd administered 1 day post infection measured after 4 to 5 days relative to untreated control; design: dose 0.8 mg/kg
Summary of the method: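 Neutropenic male OF1 mice (cyclophosphamide 200 mg/kg i.p. + 5-fluorouracil 150 mg/kg i.v., day −1) were infected i.v. with 1 × 10⁴ CFU. Ten mice per group were treated from day 1 and killed by CO₂ on day 5, or on day 4 if moribund. Half of each brain, lung and kidney was homogenized in 1 ml saline. Ten-fold dilutions were plated on PDA for 24 h at 35°C and counted as log₁₀ CFU/g.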

[11] = system: Cunninghamella bertholletiae; experiment: Antifungal activity against Cunninghamella bertholletiae UTSCH 05-2275 infected in diabetic OF1 mouse assessed as decreased fungal load in lung at 0.8 mg/kg, iv qd administered 1 day post infection measured after 4 to 5 days relative to untreated control; design: dose 0.8 mg/kg
Summary of the method: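 Diabetic OF1 mice (streptozocin 210 mg/kg i.p.; glucose >250 mg/dl) were infected i.v. with 1 × 10⁵ CFU, with ceftazidime cover. Ten per group were treated from day 1 and killed day 5, or day 4 if moribund. Half-organ homogenates (brain, lung, kidney) in 1 ml saline were serially diluted 10-fold on PDA, incubated 24 h at 35°C, and reported as log₁₀ CFU/g tissue.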

Q: For `CC[C@@H]([C@H](C)O)n1ncn(-c2ccc(N3CCN(c4ccc(OC[C@@H]5CO[C@@](Cn6cncn6)(c6ccc(F)cc6F)C5)cc4)CC3)cc2)c1=O` [POSACONAZOLE], which Activity [1] is on record?
A: inactive

Q: What about the Activity [2] of the same molecule?
A: Active

Q: And the Activity [3]?
A: Active

Q: What about the Activity [4] of the same molecule?
A: Active

Q: What about the Activity [5] of the same molecule?
A: Active

Q: And the Activity [6]?
A: Active

Q: And the Activity [7]?
A: Active

Q: What about the Activity [8] of the same molecule?
A: Active

Q: With `C[C@@H]1[C@H](O)[C@@H](C)/C=C/C=C/C=C/C=C/C=C/C=C/C=C/[C@H](O[C@@H]2O[C@H](C)[C@@H](O)[C@H](N)[C@@H]2O)C[C@@H]2O[C@](O)(C[C@@H](O)C[C@@H](O)[C@H](O)CC[C@@H](O)C[C@@H](O)CC(=O)O[C@H]1C)C[C@H](O)[C@H]2C(=O)O` [AMPHOTERICIN B] as the molecule, how does the Activity [9] read?
A: inactive

Q: And the Activity [10]?
A: Active

Q: What about the Activity [11] of the same molecule?
A: inactive
